# Screening results deposited in PubChem by Johns Hopkins Ion Channel Center.
# RGS4 pot = RGS4 potentiators or activators, primary screen, cell-based, HEK293 M3R inducible RGS4, calcium flux; carbachol calcium flux Fluo4; stronger effect = lower value; B-score at 10 µM; 310,000 tested, 0.92% active;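 active = B-score of the integrated calcium signal more than 4 SD below the library mean, with starting fluorescence not abnormally high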;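 also: negative B-score means reduced calcium response which marks RGS4 activation or potentiation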
#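 System – HEK293 FlpIn-TREx cells, stable M3R, doxycycline-inducible RGS4 · Reagent – ECmax carbachol challenge · Times – compound preincubation 20 min at room temperature before agonist · Technique – Fluo4 fluorescence kinetic imaging of calcium · Measure – B score of integrated Fluo4 ratio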
# MrgX1 PAM = positive allosteric modulators of MrgX1, primary screen, HEK293 cells, Fluo-4 calcium flux | Mas-related G-protein coupled receptor member X1 (Homo sapiens), Q96LB2 | FDSS; stronger effect = higher value | B-score at 10 µM | 310,000 tested, 0.63% active | AID 588675, 2011;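 active = plate-corrected calcium response at least 3 library SD above typical, normal starting fluorescence, not activating the receptor alone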;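 also: compound read alongside a low EC10 to EC30 dose of BAM8-22 agonist; peak minus trough fluorescence over baseline measured at the second addition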
# Target sequence (Q96LB2 whole entry, looked up): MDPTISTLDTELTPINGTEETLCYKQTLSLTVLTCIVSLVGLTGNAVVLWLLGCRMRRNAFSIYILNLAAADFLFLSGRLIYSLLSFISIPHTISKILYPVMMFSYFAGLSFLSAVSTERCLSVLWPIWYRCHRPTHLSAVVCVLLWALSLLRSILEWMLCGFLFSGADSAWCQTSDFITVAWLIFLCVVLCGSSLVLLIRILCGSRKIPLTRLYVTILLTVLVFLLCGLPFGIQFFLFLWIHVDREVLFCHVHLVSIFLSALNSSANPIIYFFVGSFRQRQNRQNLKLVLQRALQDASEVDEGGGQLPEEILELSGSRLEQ
# MrgX1 antagonist = antagonists of human MrgX1 receptor, primary screen, HEK293 cells, Fluo-4 calcium flux | AID 588676, 2011 | BAM8-22 antagonism; stronger effect = lower value | 310,000 tested, 1.3% active | B-score at 10 µM | Mas-related G-protein coupled receptor member X1 (Homo sapiens), Q96LB2;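 active = calcium-response B-score plate-corrected more than 3 library SD below zero, starting fluorescence within 5 deviations, no agonist response on first addition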;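 also: peak minus trough fluorescence over baseline after final BAM8-22 challenge near maximal dose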
# RGS4 inh = RGS4 inhibitors, primary screen, cell-based, HEK293 M3R inducible RGS4, calcium flux; Regulator of G-protein signaling 4 (Homo sapiens), P49798; Fluo-4 calcium flux; stronger effect = higher value; triggered by carbachol at its EC20; B-score at 10 µM; 310,000 tested, 0.45% active; AID 463165, 2010;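 active = B-score, a plate-corrected calcium signal, over three deviations above library mean, with baseline fluorescence within five deviations of library mean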;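 also: RGS4 expression induced by doxycycline in cells with stable M3 receptor; B-score is computed from the integrated fluorescence ratio over baseline after carbachol; higher B-score means a larger calcium signal and so more RGS4 inhibition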
# Target sequence (P49798 whole entry, looked up): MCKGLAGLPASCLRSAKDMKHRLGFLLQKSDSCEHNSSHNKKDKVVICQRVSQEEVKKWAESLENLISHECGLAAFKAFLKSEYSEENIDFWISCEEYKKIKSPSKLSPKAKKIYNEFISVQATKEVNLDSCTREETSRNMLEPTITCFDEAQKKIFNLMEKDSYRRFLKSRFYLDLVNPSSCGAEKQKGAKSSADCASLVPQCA
# MrgX1 agonist = agonists of human MrgX1 receptor, primary screen, HEK293 cells, Fluo-4 calcium flux. Mas-related G-protein coupled receptor member X1 (Homo sapiens), Q96LB2. Fluo-4 calcium fluorescence, agonist mode; stronger effect = higher value. B-score at 10 µM. 310,000 tested, 0.44% active. AID 588627, 2011;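 active = calcium response B-score plate-corrected fluorescence ratio at least 3 library SD, with starting fluorescence B-score inside 5 SD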
#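 Material: MrgX1-expressing HEK293 cells / Dosing: compound as first of three additions / Incubation: overnight seeding, then 1 h dark dye loading / Signal: Fluo-4 NW calcium fluorescence / Evaluation: B-scored fluorescence response ratio / Benchmarks: positive and negative control wells on each plate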
# * hit, by the source's call; i = inactive; . = no result given. Sampled rows, rich in hits. Any-hit rate of the full collection: about 3.5%.
SMILES,RGS4 pot,MrgX1 PAM,MrgX1 antagonist,RGS4 inh,MrgX1 agonist
CC(=O)c1ccc(N2CCN(C(=O)c3cc(-c4ccncc4)nc4ccc(Cl)cc34)CC2)cc1,-7.36*,i,i,i,i
Cc1ccc2nc(C)/c(=N\O)c(C)nc2c1,i,9.99*,i,i,i
C[C@H](O)[C@H](O)[C@H]1CNc2nc(N)[nH]c(=O)c2N1,i,i,-5.43*,i,i
COc1ccc(C(=O)COC(=O)CCNS(=O)(=O)c2ccccc2)cc1Br,i,i,-5.61*,i,i
O=C(O)COc1ccc(/C=C/c2nc3ccc([N+](=O)[O-])cc3s2)cc1,i,i,-4.78*,i,i
CCOc1ccc(C(=O)NCC(c2cccs2)N(C)C)cc1OCC (configuration not stated),i,i,i,i,i
COc1ccc(NC(=O)CN(C)C(=O)c2cn(-c3ccccc3)nc2-c2ccc(Cl)cc2)cc1,i,i,i,i,i
O=[N+]([O-])c1cc([N+](=O)[O-])c(N2CCOCC2)cc1NCc1ccccc1,i,i,-9.64*,i,i
CC1CCCCN1C(=O)c1c([N+](=O)[O-])cnn1C (configuration not stated),i,i,-9.18*,i,i
CN1N=C(C(=O)N2CCCC(N3CCN(c4ccc(F)cc4)CC3)C2)CCC1=O (configuration not stated),i,i,i,i,i
COc1ccc(S(=O)(=O)n2cnc(C)c2)cc1,i,i,i,i,i
CC1C/C(=C/c2ccco2)C(=O)/C(=C/c2ccco2)C1 (configuration not stated),i,i,i,6.56*,i
CCOc1cc(/C=C2\SC(=S)N(NS(=O)(=O)c3ccccc3)C2=O)ccc1O,i,i,i,i,34.4*
Nc1nc(NCCc2ccccc2)nc(NCCO)c1[N+](=O)[O-],i,i,i,i,i
NS(=O)(=O)c1cc(C(=O)NC2CCSc3ccccc32)ccc1Cl (configuration not stated),i,i,i,i,61.6*
COc1cc(C(c2c(O)nc(SC)[nH]c2=O)c2c(O)nc(SC)[nH]c2=O)cc(OC)c1OC,i,i,-4.68*,i,i
O=C(Cn1nnc2ccccc21)OCC(=O)c1ccccc1,i,i,-6.12*,i,i
COC(=O)c1sc2cc([N+](=O)[O-])cc(SCC(C)C)c2c1N,i,i,-9.24*,i,i
Cc1cc(OCC(=O)NC(Cc2ccc(Cl)cc2)C(=O)O)c2c(C)c(C)c(=O)oc2c1 (configuration not stated),i,i,i,i,i
COc1cc(C2NC(C(=O)O)Cc3c2[nH]c2ccccc32)cc(OC)c1OC (configuration not stated),i,i,i,i,i
O=C(Nc1ncc(S(=O)(=O)c2ccc([N+](=O)[O-])cc2)s1)c1cccc2ccccc12,-7.65*,i,i,i,i
O=[N+]([O-])c1c(NCc2ccccc2)cc(N2CCc3ccccc3C2)c2nonc12,i,i,-5.95*,i,i
COc1cccc(Oc2cc(NN3CCCCC3)c([N+](=O)[O-])cc2[N+](=O)[O-])c1OC,-9.12*,i,i,i,i
Cc1oc(-c2ccccc2F)nc1CS(=O)(=O)CC(=O)NCc1ccccc1Cl,i,i,i,i,i
CCN1CCN(C(=O)c2ccc(Sc3ccccc3Cl)c([N+](=O)[O-])c2)CC1,i,i,i,i,i
SMILES,RGS4 pot,MrgX1 PAM,MrgX1 antagonist,RGS4 inh,MrgX1 agonist
COc1ccccc1/C=C1\SC(=S)N(CCC(=O)NCCc2ccc(O)cc2)C1=O,i,i,i,i,i
CCOC(=O)c1c(N2C(=O)Nc3ccccc3N2O)sc2c1CCCCC2,i,i,i,i,34.6*
CCC(NC(C)C)C(O)c1ccc(O)c2[nH]c(=O)ccc12 (configuration not stated),i,i,i,i,28.1*
COc1cc(SC)ccc1C(=O)NNC(=O)c1cc(C)oc1C,i,i,-4.84*,i,i
COc1ccc(Nc2nnc(SCc3cc([N+](=O)[O-])cc4c3OCOC4)s2)cc1,i,i,-4.57*,i,i
Cc1nn(-c2ccccc2)c2c1C(c1ccc([N+](=O)[O-])cc1)C(C#N)=C(N)O2 (configuration not stated),i,i,i,i,i
CSc1nnc2c(n1)[nH]c1c(C)cccc12,i,i,-4.66*,i,i
CC1Cc2cc(S(=O)(=O)CCC(=O)NCc3ccco3)ccc2N1C(=O)C1CC1 (configuration not stated),i,i,i,i,i
CC(=O)N1c2ccc(S(=O)(=O)N3CCCC3C(=O)Nc3ccc(C)cc3)cc2CC1C (configuration not stated),i,i,i,i,i
Cc1cccc(N(Cc2cc3ccccc3[nH]c2=O)C(=O)c2cccs2)c1,i,i,i,i,i
Cc1ccc(N(C(=O)CNC(=O)c2ccco2)C(C(=O)NC2CCCCC2)c2cccnc2)cc1 (configuration not stated),i,i,i,i,i
COc1cc(/C=C(/C#N)C(=O)NC(C)c2ccccc2)cc(OC)c1O (configuration not stated),i,i,i,i,58.5*
COc1ccc(N=C2S/C(=C\c3ccc(OCC(=O)O)cc3)C(=O)N2CCc2c[nH]c3ccccc23)cc1,i,.,.,i,.
O=C(CCCn1cnc([N+](=O)[O-])n1)Nc1ccc(Cl)cc1Cl,i,i,-9.11*,i,i
COC(=O)c1ccccc1NC(=O)CN1CCc2ccccc2C1,i,i,i,i,i
COc1ccc(C2C(C(=O)c3ccco3)=C(O)C(=O)N2c2nnc(C)s2)cc1 (configuration not stated),i,i,i,i,i
COc1cc(N)c(C(O)c2nccc3cc(OC)c(OC)cc23)cc1OC (configuration not stated),i,i,i,i,i
Cc1ccc(S(=O)(=O)N2[C@@H](c3ccccc3F)C(C(=O)O)=CC[C@H]2c2cccc(Cl)c2)cc1,.,10.8*,i,.,i
O=C(NNc1ccccc1)Nc1ccccc1F,i,i,i,i,i
CCc1nnc(NC(=O)c2cc([N+](=O)[O-])ccc2N2CCOCC2)s1,i,i,-6.28*,i,i
CCc1cccc(NC(=O)CCc2nc(-c3cccs3)no2)c1,i,i,i,i,i
O=C(Nc1ncc2c(n1)-c1ccccc1CC2)c1cccc(Cl)c1,i,i,i,i,i
